ChEMBL document CHEMBL4251717, “Bioactive α-Pyrone Derivatives from the Endolichenic Fungus Dothideomycetes sp. EL003334” (J Nat Prod, 2018)
Active and inactive are the calls of the source. No cut-off for these calls is given here.

Columns and labels:
[1] = tested on: BV-2; experiment: Cytotoxicity against […] BV2 cells assessed as reduction in cell viability up to 40 uM after 24 hrs by MTT assay; assay type: cell-based; details: bv-2, 24 h
Procedure, shortened: (§1)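 BV2 cells (1 × 10^5 cells/well) exposed to compound for 24 h, at concentrations up to 80 μM. MTT added to 0.5 mg/mL final for 3 h. Formazan dissolved in acidic 2-propanol and read at 540 nm. Untreated cells set as 100% viability.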

[2] = tested on: BV-2; experiment: Antiinflammatory activity in […] BV2 cells assessed as inhibition of LPS-induced NO production preincubated for 3 hrs followed by LPS stimulation measured after 24 hrs by Griess assay; assay type: functional, cell-based
Procedure, shortened: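 BV2 cells pretreated with compound for 3 h, then LPS (1 μg/mL) for 24 h. Nitrite in conditioned medium taken as NO indicator. Supernatant mixed 1:1 with Griess reagent (0.1% N-(1-naphthyl)ethylenediamine, 1% sulfanilamide in 5% phosphoric acid), 10 min at room temperature. A540 read. Concentration from a sodium nitrite standard curve made in phenol red-free DMEM. IC50 reported.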

[3] = tested on: BV-2; experiment: Inhibition of COX2 protein expression level in LPS-induced […] BV2 cells preincubated for 3 hrs followed by LPS stimulation measured after 24 hrs by Western blot analysis; assay type: functional, cell-based
Procedure, shortened: (§2)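 BV2 cells pretreated 3 h with compound, then LPS (1 μg/mL) for 24 h. Cells lysed in 20 mM Tris-HCl pH 7.4 with protease inhibitors. Protein quantified by Lowry. Equal protein run on 7.5% and 12% SDS-PAGE, transferred to nitrocellulose and probed with anti-iNOS, anti-COX-2 and anti-actin antibodies, ECL detection.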

[4] = tested on: BV-2; experiment: Antiinflammatory activity in […] BV2 cells assessed as inhibition of LPS-induced PGE2 production preincubated for 3 hrs followed by LPS stimulation measured after 24 hrs by ELISA; assay type: functional, cell-based
Procedure, shortened: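 Pretreatment of BV2 cells with compound for 3 h, then LPS (1 μg/mL) stimulation for 24 h. PGE2 in culture medium measured by ELISA/enzyme immunoassay kit.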

[5] = tested on: BV-2; experiment: Antiinflammatory activity in LPS-induced mouse BV2 cells assessed as inhibition of TNF-alpha mRNA expression level preincubated for 3 hrs followed by LPS stimulation measured after 6 hrs by qRT-PCR analysis
[6] = tested on: BV-2; experiment: Inhibition of iNOS protein expression level in LPS-induced […] BV2 cells preincubated for 3 hrs followed by LPS stimulation measured after 24 hrs by Western blot analysis; assay type: functional, cell-based; procedure, shortened: as §2
[7] = tested on: BV-2; experiment: Antiinflammatory activity in LPS-induced […] BV2 cells assessed as inhibition of IL-6 mRNA expression level preincubated for 3 hrs followed by LPS stimulation measured after 6 hrs by qRT-PCR analysis; assay type: functional, cell-based
Procedure, shortened: (§3)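 BV2 microglia in DMEM with 10% heat-inactivated FBS, penicillin/streptomycin and 2 mM L-glutamine, 37 °C, 5% CO2. Cells incubated with compound for 3 h, then LPS (1 μg/mL) for 6 h. Il1b, Il6 and Tnf mRNA measured by RT-qPCR with GAPDH as endogenous control. Relative expression by comparative Ct (2−ΔΔCt). Mean of three independent experiments.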

[8] = tested on: BV-2; experiment: Cytotoxicity against […] BV2 cells assessed as reduction in cell viability up to 80 uM after 24 hrs by MTT assay; assay type: cell-based; details: bv-2, 24 h; procedure, shortened: as §1
[9] = tested on: BV-2; experiment: Antiinflammatory activity in LPS-induced […] BV2 cells assessed as inhibition of IL-1beta mRNA expression level preincubated for 3 hrs followed by LPS stimulation measured after 6 hrs by qRT-PCR analysis; assay type: functional, cell-based; procedure, shortened: as §3

SMILES	Activity [1]	IC50 ([2]; Mus musculus) [µM]	inhibition [3]	inhibition [4]	inhibition [5]	inhibition [6]	inhibition [7]	Activity [8]	inhibition [9]	inhibition [2]
CCCCCCCC[C@H](O)c1cc(OC)c(CO)c(=O)o1	Non-Toxic	15	Dose-dependent effect	Dose-dependent effect	Dose-dependent effect	Dose-dependent effect	Dose-dependent effect	Toxic	Dose-dependent effect	–
COc1cc([C@@H](O)CCCCCC[C@@H](C)O)oc(=O)c1CO	–	–	–	–	–	–	–	–	–	inactive
